# TCR CD3 inh: blocks the human TCR-CD3 interaction; inhibition, % at 9.4 µM; 360,000 compounds, 0.37% hits; AID 651800; TAMRA-labeled TCR probe fluorescence, biochemical; in the data active means inhibition above about 19%;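 further: recombinant mutant TCR 2C K166C tagged with TAMRA read by polarization; 0% = receptor in buffer alone and 100% = receptor with positive control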
# rCAG binder: r(CAG) repeat RNA binding. inhibition, % at 3 µM. AID 651821. TO-PRO-1 dye displacement fluorescence. 370,000 compounds, 1.3% hits;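 active means inhibition above the plate cutoff, the mean of all test compounds on that plate plus 3 SD, cut at about 35% in these data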;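 further: 0% = DMSO alone and 100% = 100 µM mitoxantrone as full dye displacement; higher means more dye released from RNA so lower well fluorescence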
# HTRA1 inh: inhibitors of human serine peptidase HTRA1 | Q92743 | recombinant HTRA1, FP-rhodamine activity-based probe, fluorescence polarization | inhibition, % at 5.96 µM | 340,000 compounds, 0.5% hits; in the data active means inhibition above about 36%;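 further: 0% = enzyme with DMSO and 100% = wells lacking enzyme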
# ABHD4 inh: ABHD4 (mouse) inhibition, primary FP screen; Q8VD66; purified mABHD4, FP-Rh probe fluorescence polarization; inhibition, % at 8.92 µM; 370,000 compounds, 0.54% hits;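 active means inhibition exceeding the mean over every tested compound plus 3 SD, cut at about 30% in these data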;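 further: 0% = plate median of compound wells and 100% = S159A mutant with DMSO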
#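 Doses – 8.92 µM, single dose · Material – wild-type mouse ABHD4 protein · Replication – single well per compound (singlicate) · Measure – percent inhibition of probe binding, normalized to plate controls · Schedule – 45 min compound pre-incubation plus 60 min probe step, 25 °C · Detection – fluorescence polarization with parallel and perpendicular emission, 525/598 nm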
# PRMT1 inh: PRMT1 (human) inhibition, primary screen. 370,000 compounds, 1.3% hits. AID 652257. recombinant PRMT1, activity-based probe fluorescence polarization. inhibition, % at 2.79 µM;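 active means inhibition above about 21% made by adding two undisclosed values, limit read from the data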
# Target sequence (Q99873 whole entry, looked up): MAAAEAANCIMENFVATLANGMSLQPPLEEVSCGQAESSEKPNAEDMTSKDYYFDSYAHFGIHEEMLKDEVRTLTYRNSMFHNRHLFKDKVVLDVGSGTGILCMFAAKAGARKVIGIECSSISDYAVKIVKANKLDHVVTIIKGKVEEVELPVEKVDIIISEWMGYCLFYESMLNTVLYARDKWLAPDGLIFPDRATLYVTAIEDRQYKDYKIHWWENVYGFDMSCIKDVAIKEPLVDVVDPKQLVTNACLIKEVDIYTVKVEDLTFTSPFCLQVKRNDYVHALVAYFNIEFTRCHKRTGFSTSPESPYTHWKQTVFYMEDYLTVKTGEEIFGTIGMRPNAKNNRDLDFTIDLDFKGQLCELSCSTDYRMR
# SIAE inh: blocks human sialic acid acetylesterase; Q9HAT2; SIAE FP-Rh probe binding, fluorescence polarization; inhibition, % at 9.66 µM; AID 1053197; 370,000 compounds, 0.69% hits;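 active means inhibition above a cutoff: mean of compounds within the control limits plus 3 SD of those, cut at about 17% in these data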;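 further: 0% = plate median of compound wells and 100% = probe without SIAE protein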
# Active calls of the source: *; / = no result given. In the library only some 3.5% were active in any assay of this set; here they are far more common.
SMILES,TCR CD3 inh,rCAG binder,HTRA1 inh,ABHD4 inh,PRMT1 inh,SIAE inh
Nc1ncnc(Sc2ccccc2)c1[N+](=O)[O-],-2,5,-1,2,12,0
C#CCCN([C@H](C(=O)OC)C(C)CC)S(=O)(=O)c1ccccc1Br (stereo partly drawn),/,3,/,-11,-1,-4
Nc1cc(N)c2c(c1)C(=O)c1ccccc1-2,-10,3,12,20,2,6
O=[N+]([O-])c1ccc2c(c1)-c1ccccc1C2O (stereo not drawn),1,5,0,5,36*,6
CCOc1c(Cl)cc(C(=O)Nc2ccccc2C(=O)O)cc1Cl,9,51*,-46,-15,1,-33
CCC(=O)OCCNc1cc(SCCC(=O)OC)c2nonc2c1[N+](=O)[O-],2,4,7,3,11,-5
CC1=C(C(=O)OCc2ccccc2)C(c2ccc(C)o2)C2=C(CCCC2=O)N1 (stereo not drawn),3,1,-5,-4,2,33*
COc1ccc(OC)c(NC(=O)CSC2=NCCS2)c1,5,-3,-4,-2,3,-3
Cc1ccc(NC(=S)N(CCN(C)C)Cc2cccs2)c(C)c1,1,-3,0,2,22*,12
COc1ccc(-c2noc(C3CCCN(C(=O)Nc4ccc(C)c(F)c4)C3)n2)cc1 (stereo not drawn),/,5,/,-22,4,-9
Cc1cccc(Cn2cc(CN3CC(N(C)CCCOC(=O)c4cc(C)cc(C)c4)CS3(=O)=O)nn2)c1 (stereo not drawn),/,6,/,-9,-2,2
O=[N+]([O-])c1c(Nc2ccc(O)cc2)cc(Cl)c2nonc12,1,6,8,25,77*,1
N#CCC[C@@H]1CC[C@]2(CCCN(C(=O)C3CCCCC3)C2)O1,/,0,/,6,4,5
Cc1ccc(C(=O)NC(=S)NNS(=O)(=O)c2ccc(C)cc2)cc1,5,22,0,22,23*,1
COc1cc(NC(=S)N2CCCC(CO)C2)cc(OC)c1 (stereo not drawn),-1,7,8,-9,21*,-5
Cc1ccc(C(C[N+](=O)[O-])Sc2ccc(N)cc2)cc1 (stereo not drawn),-9,4,-10,2,67*,3
COc1ccc(/C=N/N=C2/NC(=O)C(CC(=O)NC(C)C)S2)cc1 (stereo not drawn),-2,-2,1,6,1,13
COc1ccc(C(NC(=O)c2cccnc2)c2cc(Cl)c3cccnc3c2O)cc1OC (stereo not drawn),2,5,45*,7,1,10
C=CCOc1ccccc1C(=O)/C=C1/C(=O)Nc2ccccc21,1,6,-4,11,23*,2
CCCCN(C)c1nc(-c2ccco2)c2c(c1C#N)CC(C)(C)OC2,-4,33,-10,6,21*,8
COc1cc(/C=C2\SC(c3ccc(C)cc3)=NC2=O)ccc1O,-10,26,23,-1,29*,-5
Cc1cc(-c2cc(-c3ccc(Cl)cc3)nc(N)c2C#N)co1,6,14,15,11,39*,4
CSc1nc(-c2cccs2)c(C#N)c(=O)[nH]1,5,7,4,-4,0,-1
Cc1ccc(NC(=O)c2ccc(=O)[nH]n2)cc1S(=O)(=O)Nc1ccc(SC(F)F)cc1,11,33,-44,-60,46*,-59
COC(=O)[C@]12C[C@H](CC(=O)NCc3ccc(C)o3)C(=O)N(Cc3ccco3)C1=C[C@H](COCc1ccccc1)O[C@@H]2C,/,7,/,0,3,7
Cc1ccc(C2NC(=S)N3C(c4ccc(C)cc4)NC(=S)N23)cc1 (stereo not drawn),-1,0,3,-3,22*,2
N#Cc1c(NC(=O)c2ccccc2Cl)n(Cc2ccccc2)c2nc3ccccc3nc12,6,90*,-26,10,2,-3
Cc1ccc(S(=O)(=O)N2[C@@H](c3ccc(F)cc3)C(C(=O)O)=CC[C@H]2c2cccc(C)c2)cc1,-10,9,1,5,2,1
O=C(Nc1ccc(F)cc1F)c1cc(-c2ccco2)nc2ccccc12,-1,12,-26,-11,23*,-9

# Assay outcomes (PubChem BioAssay)
